# Measured values pooled from the literature.
# Lines come from different studies, so protocols differ.
Compound,target or system,assay,system,conditions,measurement,result
O=C(Nc1cccc(-c2ncco2)c1)c1cc([N+](=O)[O-])c(F)cc1F,,metabolic stability,"CD-1 mouse, liver microsomes","1 µM, 1 h, pH 7.4",scaled CLint,2200 mL/min/kg
CCn1cnc2c(=O)[nH]c(N)nc21.NCCNCCN.[Pt+2],CCRF-CEM,"cell growth or viability, WST-1",,,IC50,> 100 µM
CN1CCN(c2nc(-c3ccccn3)nc3ccccc23)CC1,,metabolic stability,"mouse, liver microsomes",,microsomal CLint,19 µL/min/mg
O=C(Nc1cncc(-c2nc3ccccc3o2)c1)c1cc([N+](=O)[O-])c(N2CCNCC2)cc1Cl,,metabolic stability,"CD-1 mouse, liver microsomes","1 µM, 1 h, pH 7.4",scaled CLint,10 mL/min/kg
COc1ccc(CC(CC(=O)O)C(=O)O)cc1OC (stereo not drawn),Huh7.5,"cell growth or viability, MTT",,,CC50,> 5 mM
Oc1c(Br)cc(Cl)c2cccnc12,,,"Sprague-Dawley rat, plasma","oral, 20 mg/kg",Vd/F,39.9 L/kg
NC(=O)c1cnc2[nH]ccc2c1N[C@@H]1[C@@H]2CC3C[C@H]1C[C@@](O)(C3)C2,"ATP-binding cassette sub-family C member 4 (ABCC4, Homo sapiens, UniProt O15439)","transporter uptake, inhibitor, radiometric",Sf9,"100 µM, 5 min, pH 7, cell membranes",inhibition,< 50%
COC[C@@H](Cc1ccc(OC)c(OC)c1)[C@@H](COC)Cc1ccc(OC)c(OC)c1,Huh7.5,"cell growth or viability, MTT",,,CC50,5 mM
Fc1ccc(Nc2nc(-c3ccccn3)nc3ccccc23)cc1,,metabolic stability,"mouse, liver microsomes",,microsomal CLint,138 µL/min/mg
